Measured values: ChEMBL document CHEMBL1125135, “Synthesis and central nervous system actions of thyrotropin-releasing hormone analogues containing a dihydroorotic acid moiety” (J Med Chem, 1990)
Active and inactive are the calls of the source. The rule behind the calls is not given here.

Key:
Mus musculus [1] = assay: Evaluated for the effect on spontaneous locomotor activity in mice by intraperitoneal (ip) administration relative to TRH
Mus musculus [2] = assay: Toxicity and mortality indicates the number of dead animals / number of animals used at dose of 500 mg/kg by administering intravenously (iv) in 3 mice.; assay type: organism-based; set-up: dose 500 mg/kg, route intravenous; settings: in vivo
Outline: (§1)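 Acute toxicity in male Std/ddY mice (26-28 g), three to 10 per group. Compound dissolved in physiological saline and given as a single iv dose of 500 mg/kg. Animals observed for 1 week at 23-24 °C. Mortality recorded as dead/used.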

Mus musculus [3] = assay: (§2) Effect on pentobarbitol anesthesia (antagonist activity) in mice by intravenous (iv) administration relative to TRH; assay type: functional, organism-based
Outline: (§3)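 Mouse CNS tests followed methods from the authors' earlier paper. The potency ratio versus TRH comes from dose-response data for the test compound and TRH using the parallel line assay method.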

Mus musculus [4] = assay: (§4) Effect on reserpine-induced hypothermia (antagonist activity) in mice by intraperitoneal (ip) administration relative to TRH; assay type: functional, organism-based
Outline: as §3

Mus musculus [5] = assay: as §2; assay type: functional
Outline: (§5)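 Mouse CNS assay run by the method of an earlier report. Potency ratio to TRH derived from dose-response data by parallel line assay.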

Mus musculus [6] = assay: Evaluated for the effect on spontaneous locomotor activity in mice by intraperitoneal (ip) administration relative to TRH; remark: listed apart in the source
Mus musculus [7] = assay: as §4; assay type: functional
Outline: as §5

Mus musculus [8] = assay: Toxicity and mortality indicates the number of dead animals / number of animals used at the compound dose of 500 mg/kg by administering intravenously (iv) in mice.; assay type: organism-based; set-up: dose 500 mg/kg, route intravenous; settings: in vivo
Outline: as §1

Mus musculus [9] = assay: Evaluated for the effect on spontaneous locomotor activity in mice by intraperitoneal (ip) administration relative to TRHV; Not active
Mus musculus [10] = assay: Effect on pentobarbitol anesthesia (antagonist activity) in mice by intravenous (iv) administration relative to TRHC; Not active; assay type: functional, organism-based
Outline: as §3

Mus musculus [11] = assay: Effect on reserpine-induced hypothermia (antagonist activity) in mice by intraperitoneal (ip) administration relative to TRH; Nonactive; assay type: functional
Outline: as §5

[12] = Evaluated for the potency ratio from the dose-response curve of TRH and compound by the parallel line assay method.; assay type: functional
Outline: (§6)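 TSH release test in rats run as in the authors' earlier paper. Peptide given iv as μg/rat doses, 4–7 rats per group with a control group. Serum TSH reported in μg/100 mL as mean ± SE. Potency ratio versus TRH from parallel-line analysis of dose-response curves. Groups compared with control by two-tailed Student's t test.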

Rattus norvegicus [13] = assay: The thyrotropin (TSH) releasing activity was measured as serum TSH at 0.5 ug/rat dose (i.v.); assay type: functional, organism-based
Outline: as §6

Rattus norvegicus [14] = assay: The thyrotropin (TSH) releasing activity was measured as serum TSH at 0.125 ug/rat dose (i.v.); assay type: functional, organism-based
Outline: as §6

Rattus norvegicus [15] = assay: The thyrotropin (TSH) releasing activity was measured as serum TSH at 0.03125 ug/rat dose (i.v.); assay type: functional, organism-based
Outline: as §6

Mus musculus [16] = assay: Toxicity and mortality indicates the number of dead animals / number of animals used at the compound dose of 500 mg/kg by administering intravenously (iv) in 3 mice; assay type: functional
Outline: as §1

Compound	Activity (Mus musculus [1])	Mortality (Mus musculus [2])	Activity (Mus musculus [3])	Activity (Mus musculus [4])	Activity (Mus musculus [5])	other results
CN1C(=O)C[C@@H](C(=O)N[C@@H](Cc2c[nH]cn2)C(=O)N2CCC[C@@H]2C(N)=O)NC1=O	inactive	0	inactive	inactive		
CCCCCN1C(=O)C[C@@H](C(=O)N[C@@H](Cc2c[nH]cn2)C(=O)N2CCC[C@H]2C(N)=O)NC1=O [listing 1 of 2 here]					0.4	
CN1C(=O)NC(=O)C[C@H]1C(=O)N[C@H](Cc1c[nH]cn1)C(=O)N1CCC[C@@H]1C(N)=O	inactive		inactive	inactive		
C=CCN1C(=O)C[C@@H](C(=O)N[C@@H](Cc2c[nH]cn2)C(=O)N2CCC[C@H]2C(N)=O)NC1=O [listing 1 of 2 here]					4.4	Activity (Mus musculus [6]): 5.7; Activity (Mus musculus [7]): 4.7
NC(=O)[C@@H]1CCCN1C(=O)[C@H](Cc1c[nH]cn1)NC(=O)[C@@H]1CC(=O)N(CCF)C(=O)N1 [listing 1 of 2 here]		1				
CC(C)N1C(=O)C[C@@H](C(=O)N[C@@H](Cc2c[nH]cn2)C(=O)N2CCC[C@H]2C(N)=O)NC1=O [listing 1 of 2 here]					1.9	Activity (Mus musculus [6]): 5; Activity (Mus musculus [7]): 11.5
CN1C(=O)C[C@@H](C(=O)N[C@@H](Cc2c[nH]cn2)C(=O)N2CCC[C@H]2C(N)=O)N(C)C1=O [listing 1 of 2 here]		0				
NC(=O)[C@@H]1CCCN1C(=O)[C@H](Cc1c[nH]cn1)NC(=O)[C@@H]1CC(=O)N(CCF)C(=O)N1 [listing 2 of 2 here]					1.2	Activity (Mus musculus [6]): 0.9; Activity (Mus musculus [7]): 4.1
CCCCCCCCCCCCCCCCCCN1C(=O)C[C@@H](C(=O)N[C@H](Cc2c[nH]cn2)C(=O)N2CCC[C@@H]2C(N)=O)NC1=O	inactive		inactive	inactive		
CCCCCN1C(=O)C[C@@H](C(=O)N[C@@H](Cc2c[nH]cn2)C(=O)N2CCC[C@H]2C(N)=O)NC1=O [listing 2 of 2 here]		2				
CN1C(=O)C[C@@H](C(=O)N[C@@H](Cc2c[nH]cn2)C(=O)N2CCC[C@H]2C(N)=O)N(C)C1=O [listing 2 of 2 here]					1.2	Activity (Mus musculus [6]): 0.4; Activity (Mus musculus [7]): 0.5
CC(=O)O.CCCCCCCCCCCCCCCCCCN1C(=O)C[C@@H](C(=O)N[C@@H](Cc2c[nH]cn2)C(=O)N2CCC[C@H]2C(N)=O)NC1=O						Mortality (Mus musculus [8]): 1
CN1C(=O)C[C@@H](C(=O)N[C@H](Cc2c[nH]cn2)C(=O)N2CCC[C@H]2C(N)=O)NC1=O	inactive	0	inactive	inactive		
Cn1c(=O)cc(C(=O)N[C@@H](Cc2c[nH]cn2)C(=O)N2CCC[C@@H]2C(N)=O)[nH]c1=O	inactive	0		inactive	0.4	
NC(=O)[C@@H]1CCCN1C(=O)[C@H](Cc1c[nH]cn1)NC(=O)C1CC(=O)N(CCOCc2ccccc2)C(=O)N1 (mixture of isomers)	inactive	0			0.4	Activity (Mus musculus [7]): 1.1
CCCN1C(=O)C[C@@H](C(=O)N[C@@H](Cc2c[nH]cn2)C(=O)N2CCC[C@H]2C(N)=O)NC1=O [listing 1 of 2 here]						Activity (Mus musculus [6]): 0.7
CN1C(=O)C[C@@H](C(=O)N[C@H](Cc2c[nH]cn2)C(=O)OCc2ccccc2)NC1=O	inactive	0	inactive	inactive		
CCCN1C(=O)C[C@@H](C(=O)N[C@@H](Cc2c[nH]cn2)C(=O)N2CCC[C@H]2C(N)=O)NC1=O [listing 2 of 2 here]		0				
CN1C(=O)C[C@@H](C(=O)N[C@H](Cc2c[nH]cn2)C(=O)N2CCC[C@@H]2C(=O)O)NC1=O	inactive	0	inactive	inactive		
CN1C(=O)N(Cc2ccccc2)C(=O)CC1C(=O)N[C@@H](Cc1c[nH]cn1)C(=O)N1CCC[C@H]1C(N)=O (mixture of isomers)	inactive	0	inactive	inactive		
CN1C(=O)C[C@@H](C(=O)N[C@H](Cc2c[nH]cn2)C(=O)N2CCC[C@@H]2C(=O)OCc2ccccc2)NC1=O.Cl		3		inactive		Activity (Mus musculus [9]): inactive; Activity (Mus musculus [10]): inactive

Compound	Activity (Mus musculus [1])	Mortality (Mus musculus [2])	Activity (Mus musculus [3])	Activity (Mus musculus [4])	Activity (Mus musculus [5])	other results
NC(=O)[C@@H]1CCCN1C(=O)[C@H](Cc1c[nH]cn1)NC(=O)[C@@H]1CC(=O)N(CC(=O)O)C(=O)N1	inactive	0			0.1	Activity (Mus musculus [7]): 0.1
CCCCCN1C(=O)C[C@@H](C(=O)N[C@H](Cc2c[nH]cn2)C(=O)N2CCC[C@@H]2C(N)=O)NC1=O	inactive			inactive		
CCCCN1C(=O)C[C@@H](C(=O)N[C@@H](Cc2c[nH]cn2)C(=O)N2CCC[C@H]2C(N)=O)NC1=O [listing 1 of 2 here]					0.8	Activity (Mus musculus [6]): 1.2; Activity (Mus musculus [7]): 1.8
CC(C)N1C(=O)C[C@@H](C(=O)N[C@@H](Cc2c[nH]cn2)C(=O)N2CCC[C@H]2C(N)=O)NC1=O [listing 2 of 2 here]		0				
NC(=O)[C@@H]1CCCN1C(=O)[C@H](Cc1c[nH]cn1)NC(=O)C1CC(=O)N(CCO)C(=O)N1 (mixture of isomers)	inactive	0	inactive	inactive		
NC(=O)[C@@H]1CCCN1C(=O)[C@H](Cc1c[nH]cn1)NC(=O)[C@@H]1CC(=O)N(Cc2ccccc2)C(=O)N1 [listing 1 of 2 here]		3				
CNC(=O)[C@H]1CCCN1C(=O)[C@@H](Cc1c[nH]cn1)NC(=O)[C@@H]1CC(=O)N(C)C(=O)N1		0			0.6	Activity (Mus musculus [11]): 0.9; Activity (Mus musculus [6]): 0.4
COC(=O)[C@@H](Cc1c[nH]cn1)NC(=O)[C@@H]1CC(=O)N(C)C(=O)N1	inactive	0	inactive	inactive		
NC(=O)[C@@H]1CCCN1C(=O)[C@H](Cc1c[nH]cn1)NC(=O)[C@@H]1CC(=O)N(Cc2ccccc2)C(=O)N1 [listing 2 of 2 here]					1.4	Activity (Mus musculus [6]): 2.3; Activity (Mus musculus [7]): 6.8
CN(C)C(=O)[C@H]1CCCN1C(=O)[C@@H](Cc1c[nH]cn1)NC(=O)[C@@H]1CC(=O)N(C)C(=O)N1	inactive	0	inactive	inactive		
CN1C(=O)C[C@@H](C(=O)N[C@H](Cc2c[nH]cn2)C(=O)O)NC1=O	inactive	0	inactive	inactive		
C=CCN1C(=O)C[C@@H](C(=O)N[C@@H](Cc2c[nH]cn2)C(=O)N2CCC[C@H]2C(N)=O)NC1=O [listing 2 of 2 here]		1				
CCC[C@H](NC(=O)[C@@H]1CC(=O)N(C)C(=O)N1)C(=O)N1CCC[C@@H]1C(N)=O	inactive	0	inactive	inactive		
CCCCN1C(=O)CC(C(=O)N[C@@H](Cc2c[nH]cn2)C(=O)N2CCC[C@H]2C(N)=O)N(C)C1=O (stereo partly drawn)	inactive	0	inactive	inactive		
NCCN1C(=O)CC(C(=O)N[C@@H](Cc2c[nH]cn2)C(=O)N2CCC[C@H]2C(N)=O)NC1=O (mixture of isomers)	inactive	0	inactive	inactive		
NC(=O)[C@@H]1CCCN1C(=O)[C@H](Cc1c[nH]cn1)NC(=O)[C@@H]1CCC(=O)N1						Ratio [12]: 1; Serum TSH (Rattus norvegicus [13]): 351 µg 100ml-1; Serum TSH (Rattus norvegicus [14]): 115 µg 100ml-1; Serum TSH (Rattus norvegicus [15]): 59.1 µg 100ml-1
CN1C(=O)NC(=O)C[C@H]1C(=O)N[C@@H](Cc1c[nH]cn1)C(=O)N1CCC[C@H]1C(N)=O		0				
CN1C(=O)C[C@@H](C(=O)N[C@@H](Cc2c[nH]cn2)C(=O)N2CCC[C@H]2C(N)=O)NC1=O					28.1	Activity (Mus musculus [6]): 60.6; Activity (Mus musculus [7]): 89.4; Mortality (Mus musculus [16]): 0
CCCCN1C(=O)C[C@@H](C(=O)N[C@@H](Cc2c[nH]cn2)C(=O)N2CCC[C@H]2C(N)=O)NC1=O [listing 2 of 2 here]		1				
NC(=O)[C@@H]1CCCN1C(=O)[C@H](Cc1c[nH]cn1)NC(=O)C1=NC(=O)NC(=O)C1		0			1.3	Activity (Mus musculus [6]): 3.1; Activity (Mus musculus [7]): 5.5
